Converted amounts (≈) assume the structure as drawn. Bounds are passed on as bounds.

The test system of series [1] is Pichia kudriavzevii. Briefly: Antifungal activity against Candida krusei E28 after 24 hrs by broth microdilution method. In kind it is functional. Conditions: E28, 24 h. A general note: In broth dilution the organism is exposed to a series of concentrations in liquid medium.
A short description of series [2]: Lipophilicity, log P of the compound. In kind it is physicochemical. The following applies: octanol/water.
The subject of series [3] is Mycobacterium kansasii. The series can be described thus: Antimycobacterial activity against Mycobacterium kansasii 6509/96 after 7 days by micromethod. It is filed as functional. Conditions: 6509/96, 168 h. Put shortly: (§1)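 Micromethod in Sula semisynthetic medium, with compounds added as DMSO solutions at 1000, 500, 250, 125, 62, 32, 16, 8, 4, 2, 1, 0.5, 0.25. Inoculum dilutions: H37Rv 10^-3; M. avium 330/88 10^-5; M. kansasii 235/80 10^-4; M. kansasii 6509/96 10^-5. Incubated at 37 °C, read at 14 and 21 days, and at 7 days for M. kansasii. MIC was the lowest concentration inhibiting growth.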

Series [4] has as its system Mycobacterium avium. Briefly: Antimycobacterial activity against Mycobacterium avium. In kind it is functional.
The subject of series [5] is Trichophyton mentagrophytes. The series can be described thus: Antifungal activity against Trichophyton mentagrophytes after 48 hrs by broth microdilution method. In kind it is functional.
Series [6] concerns Aspergillus fumigatus. Briefly: Antifungal activity against Aspergillus fumigatus 231 after 24 hrs by broth microdilution method. It is filed as functional. The following applies: Aspergillus fumigatus, 231, 24 h.
In series [7] the test system is Pichia kudriavzevii. The series can be described thus: Antifungal activity against Candida krusei E28 after 48 hrs by broth microdilution method. It is filed as functional. The following applies: E28, 48 h.
Series [8] relates to Mycobacterium avium. The series can be described thus: Antimycobacterial activity against multidrug-resistant Mycobacterium avium 330/88 after 14 days by micromethod. It is filed as functional. Conditions: 330/88, 336 h. Put shortly: as §1
Series [9] has as its system Mycobacterium kansasii. The series can be described thus: Antimycobacterial activity against Mycobacterium kansasii 235/80 after 21 days by micromethod. In kind it is functional. The following applies: 235/80, 504 h. Summed up:
as §1

The test system of series [10] is Candida albicans. The series can be described thus: Antifungal activity against Candida albicans ATCC 44859 after 48 hrs by broth microdilution method. It is filed as functional. The following applies: ATCC 44859, 48 h.
Series [11] has as its system Trichosporon beigelii. Briefly: Antifungal activity against Trichosporon beigelii 1188 after 24 hrs by broth microdilution method. In kind it is functional. Conditions: Trichosporon beigelii, 1188, 24 h.
Series [12] relates to Mycobacterium tuberculosis. Briefly: Antimycobacterial activity against drug-sensitive Mycobacterium tuberculosis. In kind it is functional.
The test system of series [13] is Aspergillus fumigatus. Briefly: Antifungal activity against Aspergillus fumigatus 231 after 48 hrs by broth microdilution method. Conditions: Aspergillus fumigatus, 231, 48 h. It is filed as functional.
Series [14] concerns Mycobacterium kansasii. The series can be described thus: Antimycobacterial activity against Mycobacterium kansasii 6509/96 after 21 days by micromethod. It is filed as functional. The following applies: 6509/96, 504 h. Put shortly: as §1
The subject of series [15] is Candida tropicalis. Briefly: Antifungal activity against Candida tropicalis 156 after 48 hrs by broth microdilution method. In kind it is functional. The following applies: Candida tropicalis, 156, 48 h.
The test system of series [16] is Trichosporon beigelii. The series can be described thus: Antifungal activity against Trichosporon beigelii 1188 after 48 hrs by broth microdilution method. It is filed as functional. The following applies: Trichosporon beigelii, 1188, 48 h.
The subject of series [17] is Candida tropicalis. Briefly: Antifungal activity against Candida tropicalis 156 after 24 hrs by broth microdilution method. It is filed as functional. The following applies: Candida tropicalis, 156, 24 h.
For series [18], the system named is Mycobacterium kansasii. The series can be described thus: Antimycobacterial activity against Mycobacterium kansasii 235/80 after 7 days by micromethod. It is filed as functional. The following applies: 235/80, 168 h. Summed up:
as §1

Series [19] relates to Nakaseomyces glabratus. The series can be described thus: Antifungal activity against Candida glabrata 20/I after 48 hrs by broth microdilution method. In kind it is functional.
Series [20] deals with Mycobacterium avium. Briefly: Antimycobacterial activity against multidrug-resistant Mycobacterium avium 330/88 after 21 days by micromethod. In kind it is functional. Conditions: 330/88, 504 h. Put shortly:
as §1

The subject of series [21] is Lichtheimia corymbifera. Briefly: Antifungal activity against Absidia corymbifera 272 after 48 hrs by broth microdilution method. It is filed as functional. The following applies: Lichtheimia corymbifera, 272, 48 h.
The subject of series [22] is Candida albicans. Briefly: Antifungal activity against Candida albicans ATCC 44859 after 24 hrs by broth microdilution method. In kind it is functional. Conditions: ATCC 44859, 24 h.
The test system of series [23] is Lichtheimia corymbifera. Briefly: Antifungal activity against Absidia corymbifera 272 after 24 hrs by broth microdilution method. It is filed as functional. The following applies: Lichtheimia corymbifera, 272, 24 h.
Series [24] concerns Mycobacterium kansasii. The series can be described thus: Antimycobacterial activity against Mycobacterium kansasii 6509/96 after 14 days by micromethod. Conditions: 6509/96, 336 h. It is filed as functional. Summed up: as §1
Series [25] deals with Nakaseomyces glabratus. Briefly: Antifungal activity against Candida glabrata 20/I after 24 hrs by broth microdilution method. It is filed as functional.
Series [26] concerns Trichophyton mentagrophytes. Briefly: Antifungal activity against Trichophyton mentagrophytes after 24 hrs by broth microdilution method. In kind it is functional.
The test system of series [27] is Mycobacterium kansasii. Briefly: Antimycobacterial activity against Mycobacterium kansasii 235/80 after 14 days by micromethod. In kind it is functional. Conditions: 235/80, 336 h. Summed up:
as §1

Series [28] relates to Mycobacterium kansasii. The series can be described thus: Antimycobacterial activity against Mycobacterium kansasii. In kind it is functional.
The test system of series [29] is Mycobacterium tuberculosis. Briefly: Antimycobacterial activity against Mycobacterium tuberculosis H37Rv 331/88 after 14 days by micromethod. It is filed as functional. Conditions: H37Rv 331/88, 336 h. Put shortly: as §1
The test system of series [30] is Mycobacterium tuberculosis. Briefly: Antimycobacterial activity against Mycobacterium tuberculosis H37Rv 331/88 after 21 days by micromethod. In kind it is functional. The following applies: H37Rv 331/88, 504 h. Put shortly:
as §1

The next series deals with PBMC. The series can be described thus: Cytotoxicity against human PBMC after 24 hrs by MTT assay. In kind it is cell-based. Put shortly: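 Human peripheral blood mononuclear cells in RPMI-1640 with 10% fetal calf serum, 2 mM L-glutamine and gentamicin, 37 °C, 5% CO2. Seeded at 1.5–2.0 × 10⁵ cells/well. After 24 h, treated overnight in serum-free medium. Viability by MTT (2 mg/mL, 4 h); formazan dissolved in DMSO; OD540 minus OD620. Cytotoxicity % = [1 − OD treated/OD control] × 100; IC50 from dose-response curves. Four parallels, two independent experiments.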
(Tetrazolium dyes change colour on reduction, which living cells bring about.)

A short description of series [31]: Selectivity index, ratio of IC50 for human PBMC to MIC for Mycobacterium tuberculosis H37Rv 331/88 after 14 days. It is filed as functional. Put shortly: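 SI = PBMC IC50 (MTT cytotoxicity) divided by the MIC against the named M. tuberculosis strain. MIC taken after 14 days of incubation at 37 °C by the micromethod.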

In the case of `CC(=O)N[C@@H](Cc1ccccc1)C(=O)Oc1ccc(Cl)cc1C(=O)Nc1ccc(Br)cc1`, the MIC was 125 µM (≈ 64.5 µg/mL) with Pichia kudriavzevii [1]; 4 µM (≈ 2.06 µg/mL) in the series on Mycobacterium kansasii [3]; 1 µM (≈ 0.516 µg/mL) against Mycobacterium avium [4]; above 125 µM in series [5]; 125 µM (≈ 64.5 µg/mL) against Aspergillus fumigatus [6]; above 125 µM in the series on Pichia kudriavzevii [7]. Moreover, the MIC with Mycobacterium avium [8] was 4 µM (≈ 2.06 µg/mL); against Mycobacterium kansasii [9], 4 µM (≈ 2.06 µg/mL); with Candida albicans [10], above 125 µM; against Trichosporon beigelii [11] it was 125 µM (≈ 64.5 µg/mL); in [12], 1 µM (≈ 0.516 µg/mL); with Aspergillus fumigatus [13] it was above 125 µM. The minimum inhibitory concentration (MIC) was 8 µM (≈ 4.13 µg/mL) against Mycobacterium kansasii [14]; above 125 µM against Candida tropicalis [15]; above 125 µM against Trichosporon beigelii [16]; above 125 µM with Candida tropicalis [17]; 4 µM (≈ 2.06 µg/mL) in the series with Mycobacterium kansasii [18]; above 125 µM against Nakaseomyces glabratus [19]. For the same molecule, the MIC in the series with Mycobacterium avium [20] is 8 µM (≈ 4.13 µg/mL); with Lichtheimia corymbifera [21], above 125 µM; in the series with Candida albicans [22] it was 125 µM (≈ 64.5 µg/mL); against Lichtheimia corymbifera [23], 125 µM (≈ 64.5 µg/mL); in the series with Mycobacterium kansasii [24], 4 µM (≈ 2.06 µg/mL); with Nakaseomyces glabratus [25] it was above 125 µM. Moreover, the MIC is above 125 µM in [26]; 4 µM (≈ 2.06 µg/mL) in the series with Mycobacterium kansasii [27]; 1 µM (≈ 0.516 µg/mL) against Mycobacterium kansasii [28]; 2 µM (≈ 1.03 µg/mL) in series [29]; 2 µM (≈ 1.03 µg/mL) in [30]. Moreover, in series [2], the logP was 4.83.

Molecule `CC(=O)N[C@@H](Cc1ccccc1)C(=O)Oc1ccc(Cl)cc1C(=O)Nc1ccc(Cl)c(Cl)c1` displayed an IC50 in the series on PBMC of 44 µM. The molecule also had a logP in [2] of 5.12. The MIC turned out to be 1 µM (≈ 0.506 µg/mL) in the series on Mycobacterium kansasii [3]; 1 µM (≈ 0.506 µg/mL) with Mycobacterium avium [4]; 8 µM (≈ 4.05 µg/mL) against Mycobacterium avium [8]; 4 µM (≈ 2.02 µg/mL) with Mycobacterium kansasii [9]; 1 µM (≈ 0.506 µg/mL) in [12]; 4 µM (≈ 2.02 µg/mL) with Mycobacterium kansasii [14]. Further, the MIC worked out at 1 µM (≈ 0.506 µg/mL) in the series on Mycobacterium kansasii [18]; 8 µM (≈ 4.05 µg/mL) in the series with Mycobacterium avium [20]; 2 µM (≈ 1.01 µg/mL) in the series on Mycobacterium kansasii [24]; 2 µM (≈ 1.01 µg/mL) against Mycobacterium kansasii [27]; 1 µM (≈ 0.506 µg/mL) in the series on Mycobacterium kansasii [28]; 0.5 µM (≈ 0.253 µg/mL) in series [29]. The lowest concentration to inhibit growth in series [30] (MIC) was 1 µM (≈ 0.506 µg/mL). Further, the “Selectivity Index” value in series [31] is recorded as 88.

By MIC is commonly meant the lowest concentration that inhibits growth of the organism. A word on the logP: it is a log measure of how a compound divides between an organic and an aqueous phase. What is called IC50 is the concentration at which inhibition is half-maximal.

These data come from ChEMBL document CHEMBL1629494, “New amino acid esters of salicylanilides active against MDR-TB and other microbes” (Eur J Med Chem, 2010).
